# Rows were chosen to be rich in hits. Some 2.3% of all compounds tested hit in one or more screens of this group.
# TRPC4 block = inhibitors of mouse TRPC4 channel, primary screen, Fluo4 calcium, HEK293 TRPC4beta/mu-opioid cells; B-score at 10 µM; AID 2247, 2010; Short transient receptor potential channel 4 (Mus musculus), Q9QUQ5; DAMGO-evoked Fluo4 calcium flux; stronger effect = lower value; hit rate 0.39% among 300,000;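 active means B-score over 3 SD under the library average, no early fluorescence shift, positive overall ratio signal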
#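 Assay system: TRPC4beta/mu-opioid receptor HEK293 cell line; compound dosing: single concentration per test compound; detection: Fluo4 Ca2+ flux fluorescence; evaluation: per-well B score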
# TRPC6 act = mouse TRPC6 channel activators, primary screen, cell-based, HEK293, membrane potential dye; AID 2550, 2010; B-score at 10 µM; HEK293-TRPC6 membrane potential dye fluorescence; stronger effect = higher value; Short transient receptor potential channel 6 (Mus musculus), Q61143; hit rate 0.13% among 310,000;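 active means B-score of the integrated fluorescence ratio above library mean plus 3 SD, and starting fluorescence ratio within library mean plus 5 SD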;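 further: higher score means more depolarization so channel activation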
# TRPC4 act = activators of mouse TRPC4 channel, primary screen, Fluo4 calcium, HEK293 TRPC4beta/mu-opioid cells. Fluo4 calcium fluorescence; stronger effect = higher value. B-score at 10 µM. hit rate 0.49% among 310,000. AID 2237, 2010;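 active means B-score above 5 SD of library B-scores, and initial fluorescence ratio not above library mean plus 5 SD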;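 further: positive B-score marks a calcium rise read as TRPC4 activation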
#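 Assay system: HEK293 stable line with TRPC4beta plus mu-opioid receptor; schedule: 45 min room-temperature Fluo4 loading, 110 s read; technique: kinetic Fluo4 calcium fluorescence; evaluation: integrated baseline-normalised fluorescence ratio, converted to per-well B score; controls: buffer (low) and maximal DAMGO (high)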
# TRPC4 PAM = positive allosteric modulators of TRPC4, primary screen, cell-based, mouse TRPC4beta, HEK293 mu-opioid, Fluo-4 calcium. B-score at 10 µM. DAMGO EC20, Fluo-4 Ca2+ flux; stronger effect = higher value. AID 2227, 2009. hit rate 0.42% among 310,000;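 active means B-score of calcium response area above 5 SD of library B-scores, with initial fluorescence ratio within 5 SD of library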;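 further: B-score of integrated fluorescence ratio over time as area under calcium response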
# TRPC6 inhibitor = mouse TRPC6 channel inhibitors, primary screen, cell-based, HEK293, membrane potential dye; Short transient receptor potential channel 6 (Mus musculus), Q61143; B-score at 10 µM; AID 2553, 2010; hit rate 1.1% among 310,000; ACh-evoked depolarization; stronger effect = lower value;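 active means B-score under library mean minus 3 SD, initial fluorescence not abnormally high, positive integrated signal ratio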;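 further: B-score derived from integrated fluorescence ratio over the kinetic read; more negative B-score means stronger inhibition of depolarization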
# HEK293 TRPC6 ctr = parental HEK293 membrane potential modulation, confirmation, counter-screen for TRPC6 modulator project, cell-based; shares compounds with TRPC6 inhibitor; membrane potential dye fluorescence; membrane potential signal change, % at 10 µM; hit rate 51% among 2,400;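 active means membrane potential signal moves up or down beyond 5 SD from buffer-only wells, on both duplicate plates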
# HEK293 MPD ctr 2 = second counter-screen for TRPC6 modulators: effect in parental HEK293 cells; shares compounds with TRPC6 inhibitor; inhibition, % at 10 µM; membrane potential dye fluorescence; after compound, maximal acetylcholine stimulation; hit rate 14% among 2,400; AID 488926;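 active means membrane potential signal drops by more than 5 SD from the mean control signal, in both duplicate plates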;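 further: plate controls were acetylcholine ECmax control wells for no effect and buffer only wells for full effect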
# TRPC4/MOR mod = TRPC4 modulation by TRPC6 hit compounds, confirmation, selectivity assay for TRPC6 modulator project, cell-based, HEK293 TRPC4/mu-opioid, membrane potential dye, mouse. shares compounds with TRPC6 inhibitor. membrane potential fluorescence. percent change from control (negative = decrease, positive = increase), % at 10 µM. hit rate 69% among 2,400. AID 488927, 2010;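 active means membrane potential signal moved up or down beyond 5 SD of buffer control wells, in both duplicate plates, actives on both sides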;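 further: plate controls were assay buffer wells for no effect and DAMGO maximal-effect wells for full effect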
# TRPC4 ctr inh 2 = mouse TRPC4 off-target activity of TRPC6 modulators, second screen. inhibition, % at 10 µM. hit rate 55% among 2,400. shares compounds with TRPC6 inhibitor. HEK293 TRPC4/mu-opioid, membrane potential dye fluorescence; stimulated with maximal-effect DAMGO;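 active means drop in membrane potential signal beyond 5 SD of the control wells in both duplicate plates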;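 further: TRPC4 counter screen for TRPC6 hits run under conditions tuned for TRPC6 not TRPC4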
# TRPC6 inh conf = mouse TRPC6 channel inhibitors, confirmation, HEK293 cells, membrane potential dye, duplicate; hit rate 43% among 3,300; ACh-evoked depolarization; inhibition, % at 10 µM; AID 488960, 2010; shares compounds with TRPC6 inhibitor;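 active means fluorescence ratio falls more than 5 SD below the full-stimulation control mean, in both duplicate runs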;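 further: integrated fluorescence ratio of peak minus minimum over baseline after agonist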
# TRPC6 act conf = mouse TRPC6 channel activators, confirmation, HEK293 cells, membrane potential dye, duplicate; hit rate 11% among 2,800; activation, % at 10 µM; AID 488961, 2010; shares compounds with TRPC6 inhibitor; HEK293-TRPC6 membrane potential dye fluorescence, FDSS;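 active means ratio signal rise beyond 5 SD above unstimulated control wells' mean, seen in both duplicate runs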;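 further: plate controls were buffer EC0 wells for no effect and acetylcholine ECmax response for full effect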
# Active calls of the source: *; i = inactive; · = no result given.
SMILES,TRPC4 block,TRPC6 act,TRPC4 act,TRPC4 PAM,TRPC6 inhibitor,HEK293 TRPC6 ctr,HEK293 MPD ctr 2,TRPC4/MOR mod,TRPC4 ctr inh 2,TRPC6 inh conf,TRPC6 act conf
Cc1sc(NC(=O)CSc2nnnn2C2CCCCC2)c(C#N)c1C,i,i,i,i,i,·,·,·,·,·,·
Cc1noc(C)c1CSc1ncnc2ccccc12,i,i,i,i,i,·,·,·,·,·,·
COCCn1c(SCC(=O)Nc2cc(C)on2)nnc1C(C)C,i,i,i,i,i,·,·,·,·,·,·
Cc1cccc(NS(=O)(=O)c2ccc(Oc3ccccc3)cc2)n1,i,i,i,i,-6.3*,i,i,8.5%*,i,i,i
Nc1nc(Nc2ccccc2)nc2ccccc12,i,i,i,i,-22*,-200%*,90%*,-46%*,86%*,86%*,i
NCCN1C(=O)S/C(=C\c2ccc3c(c2)OCO3)C1=O,i,i,i,i,-5.4*,i,i,-9.5%*,42%*,36%*,i
Cc1ccccc1OCC(O)CN1CCN(CCN2C(=O)c3cccc4cccc(c34)C2=O)CC1 (configuration not stated),i,i,i,i,-5.2*,i,i,-18%*,82%*,59%*,i
O=C(N/N=C/c1cn(-c2cccs2)nc1-c1ccccc1)c1ccccc1O,i,i,i,i,i,·,·,·,·,·,·
Cc1nn(CC(=O)N2CCN(c3ccc(Cl)cc3)CC2)c(=O)c2cccn12,i,i,i,i,i,·,·,·,·,·,·
CCOC(=O)c1ccc(NC(=O)NCc2ccncc2)cc1,i,i,i,i,-5.5*,i,i,i,i,i,·
Nc1ccc(C(=O)N/N=C2\CCCc3c2[nH]c2ccccc32)cc1,i,i,i,i,i,·,·,·,·,·,·
CN(Cc1cccc(Cl)c1)C(=O)C1CCN(C(=O)Nc2ccccc2)CC1,i,i,i,i,i,·,·,·,·,·,·
COC(=O)c1cc(NC(=O)CSc2nnc(N)s2)ccc1Cl,i,i,i,i,-7.1*,i,i,i,i,i,i
O=C(COC(=O)c1c(Cl)cccc1Cl)NC1CCCCC1,i,12*,i,i,i,121%*,i,24%*,i,·,171%*
Cc1ccc(Nc2c(-c3ccc(N4CCOCC4)cc3)nc3ncccn23)c(C)c1,i,i,i,i,-6.1*,-143%*,62%*,-29%*,96%*,84%*,i
Cc1nc2ccc(C(=O)O)cc2c2c1CC(CN)O2 (configuration not stated),i,i,i,i,i,·,·,·,·,·,·
COC(=O)c1c(N2C(=O)Nc3ccccc3N2O)sc2c1CCCC2,i,12*,i,i,i,155%*,i,18%*,i,i,76%*
COc1ccc(-c2nc(C#N)c(NCCCN(C)C)o2)cc1OC,i,i,i,i,-6.4*,i,i,i,i,i,i
C=CCN(C(=O)CC(NC(C)=O)c1ccccc1)c1nc(-c2ccc(S(C)(=O)=O)cc2)cs1 (configuration not stated),i,i,i,i,-6.5*,i,i,i,i,i,i
CCOc1cccc2sc(N(CCCN(C)C)C(=O)c3ccc(S(=O)(=O)N(C)c4ccccc4)cc3)nc12,i,i,i,i,-6.6*,i,i,i,71%*,i,i
COc1cccc2c3c(c(C)nc12)CC(C)O3 (configuration not stated),i,i,i,i,-6.2*,-146%*,i,-18%*,41%*,i,i
Cc1ccc(C)c(OCCCCN2CCNCC2)c1C,i,i,i,15*,-5.6*,i,i,i,50%*,53%*,·
CCOC(=O)c1cnc2c(cnn2C)c1NCCCN(C)C,i,i,i,i,i,·,·,·,·,·,·
COc1ccc2oc3ccc(OC)cc3c(=O)c2c1,i,i,i,i,i,·,·,·,·,·,·
CN(C)CCN(Cc1ccco1)C(=O)c1cc2c(Cl)nc3ccccc3c2s1,i,i,i,i,-5.2*,i,i,i,i,i,i
CN(C)C(CNC(=O)c1cccc(NS(=O)(=O)c2ccc(Br)cc2)c1)c1ccco1 (configuration not stated),i,i,i,i,-5.7*,i,i,9.5%*,i,i,i
COc1ccccc1-c1ccc(/C=C2\C=CC(=O)O2)o1,i,31*,i,i,i,706%*,i,204%*,i,i,121%*
Clc1ccc(CNC2CCN(Cc3ccccc3)CC2)cc1,i,i,i,i,-6*,i,i,i,55%*,i,·
COc1ccc(C(CCN2CCCC(C)C2)c2c(OC)cc(OC)c3c(-c4ccccc4)cc(=O)oc23)cc1 (configuration not stated),i,i,i,i,i,·,·,·,·,·,·
